# Screens deposited in PubChem BioAssay by several laboratories.
# Furin inh: blocks human furin protease activity | P09958 | purified furin, fluorogenic substrate cleavage | inhibition, % at 20 µM or 30 µM | actives 0.061% (n = 220,000); in the data active = inhibition above about 25%
# NR2E3 ag-1: agonists of human NR2E3 nuclear receptor; actives 0.35% (n = 360,000); inhibition of corepressor binding, % at 3.98 µM; CHO-S Gal4-NCOR/VP16-NR2E3 two-hybrid, luciferase;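 active = inhibition above the mean of all tested compounds plus 3 SD, cut at about 70% in these data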;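 note: 0% = DMSO with NR2E3 transfected cells and 100% = cells lacking NR2E3 construct; higher means lower luciferase signal from less NR2E3 corepressor binding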
# Target sequence (Q9Y5X4 whole entry, looked up, the tested form may be a part): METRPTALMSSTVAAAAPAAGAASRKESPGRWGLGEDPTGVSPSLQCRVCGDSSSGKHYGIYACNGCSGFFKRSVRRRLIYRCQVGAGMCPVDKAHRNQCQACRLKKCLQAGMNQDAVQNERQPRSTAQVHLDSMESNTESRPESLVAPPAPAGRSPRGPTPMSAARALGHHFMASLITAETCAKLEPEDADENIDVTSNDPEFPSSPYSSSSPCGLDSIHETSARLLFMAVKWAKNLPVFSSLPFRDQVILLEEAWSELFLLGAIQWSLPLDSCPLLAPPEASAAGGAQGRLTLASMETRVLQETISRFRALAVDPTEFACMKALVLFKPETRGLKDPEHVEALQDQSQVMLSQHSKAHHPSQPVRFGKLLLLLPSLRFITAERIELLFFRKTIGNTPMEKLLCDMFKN
# PGE2 EP2 inh: EP2 receptor (human) inhibition; inhibition, % at 25 µM; C6 glioma cells expressing human EP2, cAMP TR-FRET; cells stimulated with saturating PGE2; AID 1422; P43116; actives 0.52% (n = 260,000);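 active = percent inhibition above 40 after rounding to a whole number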;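 note: rat C6 glioma host cells with rolipram phosphodiesterase inhibitor present; the protocol text gives 20 µM as final concentration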
# GASC-1 inh: inhibitors of human GASC-1 (JMJD2C) demethylase | GST-JMJD2C(1-420) H3K9me3 demethylation, DELFIA europium | AID 2099 | actives 0.069% (n = 330,000) | inhibition, % at 2.35 µM | Q9H3R0;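 active = more than half of a compound's replicate wells show inhibition beyond 50%, single wells judged on their own value; inconclusive = some, but no more than half, of replicates pass 50% inhibition; inactive = no replicate passes 50% inhibition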;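 note: signal counts dimethyl H3K9 product captured on neutravidin plate; 0% = median of DMSO wells and 100% = 0.3 times that DMSO median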
# NR2E3 ag-2: NR2E3 (human) agonism | Q9Y5X4 | GST-NR2E3/biotin-RetCOR TR-FRET, 1536-well | inhibition of corepressor binding, % at 4.78 µM | actives 0.12% (n = 320,000);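 active = percent inhibition above the cutoff of mean plus 3 SD of all tested compounds, set per screening campaign, cut at about 20% in these data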;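 note: 0% = DMSO wells and 100% = biotin wells as full block of FRET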
#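 Test system – NR2E3–RetCOR corepressor complex · Quantity – NR2E3 fusion 1.35 nM · Buffer or medium – Tris pH 7.5 · Incubation – Compound–protein incubation for 5 h at 4 °C · Technique – TR-FRET, Eu(K)-anti-GST donor, streptavidin-D2 acceptor, ex 340, em 617/671 nm · Evaluation – percent inhibition of 671/617 nm emission ratio versus biotin and DMSO controls · Plate – 1536-well format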
# EP2 modulator: EP2 receptor (human) modulation; EP2-expressing cells, cAMP HTRF FRET, PGE2 co-stimulation; AID 940; actives 0.83% (n = 260,000); P43116; induction, % at 25 µM;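 active = compounds whose cAMP rise, as percent of the full-agonist control response, exceeds 60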;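 note: rat C6 glioma line stably carrying human EP2 under a CMV promoter; the protocol text gives 20 µM as final concentration; 100% = response of wells given 1 µM PGE2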
# NR2E3 agonist cf: NR2E3 (human) agonism, confirmation | shares compounds with NR2E3 ag-2 | cell-free NR2E3 corepressor release, TR-FRET, 5 h | activation (reported as inhibition), % at 3.98 µM | actives 39% (n = 360) | AID 2379; in the data active = activation above about 20%
# PPARg-NCOR2 ctr: counter-screen for NR2E3 agonists: human PPARgamma-NCOR2 interaction agonists | shares compounds with NR2E3 ag-2 | actives 45% (n = 360) | TR-FRET PPARg-NCOR2 coregulator interaction, biochemical | AID 504787 | inhibition, % at 3.98 µM; in the data active = inhibition above about 20%;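 note: 0% = DMSO vehicle and 100% = wells without protein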
# * hit, by the source's call; ? = inconclusive; . = no result shown. Sampled rows, rich in hits. Any-hit rate of the full collection: about 1.3%.
SMILES,Furin inh,NR2E3 ag-1,PGE2 EP2 inh,GASC-1 inh,NR2E3 ag-2,EP2 modulator,NR2E3 agonist cf,PPARg-NCOR2 ctr
CCCCC1=CC2=C(c3ccco3)C(=O)C(C)(OC(=O)c3ccc(OC)cc3)C(=O)C2=CN1C1CCCC1 (stereo unspecified),.,.,18.1,0.6,46.5*,.,7.5,12.8
CC1Cc2cc(/C(O)=C3/C(=O)C(=O)N(Cc4ccco4)C3c3cccs3)ccc2O1 (stereo unspecified),-14.6,-8.7,21.6,1.6,22.3*,26.2,5.4,7.3
CCN(CC(=O)NC(C)(C)C)Cc1nc2c(Br)cc(Br)cc2c(=O)[nH]1,-16.7,-6.0,12.9,-6.3,21.6*,32.5,33.0*,29.1*
CCOc1ccccc1Nc1c2c(nc3nnnn13)CCCC2,.,.,12.3,.,.,-18.4,.,.
Cn1cc(Cl)c(-c2n[nH]c(=S)n2-c2ccc(F)cc2)n1,-29.2,-19.8,10.4,-5.7,20.3*,44.2,10.0,13.4
Cc1ccc(NC(=S)NNc2ncc(C(F)(F)F)cc2Cl)cc1,-17.5,12.6,5.9,-18.1,0.1,4.8,.,.
Cc1cc(N2C(=O)C(O)=C(C(=O)c3cc4ccccc4o3)C2c2cccc(Br)c2)no1 (stereo unspecified),.,30.7,.,3.2,37.8*,.,48.3*,46.2*
NC(=O)c1cc[n+](CC2=C(C(=O)O)N3C(=O)[C@@H](NC(=O)C(c4ccccc4)S(=O)(=O)[O-])[C@H]3SC2)cc1 (stereo partly specified),-11.3,-24.1,9.4,-34.9,23.3*,19.4,4.6,2.1
COc1ccc2c(c1)c(CC(=O)O)c(C)n2Cc1ccc(F)cc1,.,.,7.7,.,.,17.1,.,.
COc1ccc(C(=O)NNC(=O)C(Cc2ccc(O)cc2)NC(=O)c2ccccc2NC(=O)c2ccc(OC)cc2)cc1 (stereo unspecified),-17.1,12.6,4.4,0.7,39.9*,-3.7,21.9*,-4.8
CCN(CC)c1ccc(NC(=O)CSc2n[nH]c(C)n2)cc1,.,.,8.5,.,.,-16.6,.,.
COC1CCC(C(=O)NC(C)c2nc(-c3cccnc3)n[nH]2)CC1 (stereo unspecified),.,.,3.9,.,.,-2.9,.,.
N/C(=N\OC(=O)COc1ccc2ccccc2c1Br)c1cccnc1,-20.2,.,23.3,30.1,21.4*,58.9,11.8,6.0
Cc1ccc2cc(CN(CCN3CCOCC3)C(=O)Nc3ccccc3Cl)c(=O)[nH]c2c1C,.,.,8.5,.,.,-50.2,.,.
CC(=O)NC(CCS(C)(=O)=O)C(=O)Nc1ccc(Cl)c(Cl)c1 (stereo unspecified),-31.5,-43.4,6.3,1.4,19.8*,4.5,-5.2,-7.0
COc1cc2oc(=O)c(Br)c(C)c2c(OC)c1OC,-7.8,-10.9,44.3*,.,19.8*,44.3,7.9,5.7
Cc1ccc(C2NC(=O)C(O)=C2C(=O)c2cccs2)cc1 (stereo unspecified),.,.,13.2,.,.,-8.3,.,.
CN(C(=O)c1ccc(NC(=O)Cc2ccc(NC(=O)C3CCN(C(=O)C4CCCC4)CC3)cc2)cc1)C1CC1,.,15.6,.,-4.8,25.3*,.,15.1,-4.9
CCn1c(C)[n+](CC(O)COc2ccc(C(C)C)cc2)c2ccccc21 (stereo unspecified),.,.,9.2,.,.,3.5,.,.
COc1cc(OC)c(C2C(C#N)=C(N)Oc3n[nH]c(-c4cccs4)c32)c(OC)c1 (stereo unspecified),.,.,7.6,.,.,-20.9,.,.
O=C1C(=O)N(Cc2cccnc2)C(c2cccc(F)c2)/C1=C(/O)c1ccc2c(c1)OCO2 (stereo unspecified),.,-6.9,.,1.1,23.5*,.,26.3*,28.0*
Cc1ccc(C(=O)C2=C(O)C(=O)N(Cc3cccnc3)C2c2ccc(Cl)c(Cl)c2)o1 (stereo unspecified),.,-3.8,.,1.2,31.9*,.,23.1*,20.4*
Cn1c(=O)[nH]c(=O)c2c1nc(N1CCCCC1)n2CCCSc1nnnn1-c1ccccc1,-10.0,-1.9,5.0,-3.2,-2.5,17.5,.,.
Cc1ccc(CSCCNC(=O)c2ccc(N(C)S(=O)(=O)c3ccccc3)cc2)cc1,5.2,24.9,13.5,8.0,21.5*,-7.0,-10.0,4.1
Cc1ccc(C(=O)O)cc1NC(=S)NC(=O)c1ccc([N+](=O)[O-])cc1Cl,-18.4,3.5,0.8,7.5,3.5,8.7,.,.
SMILES,Furin inh,NR2E3 ag-1,PGE2 EP2 inh,GASC-1 inh,NR2E3 ag-2,EP2 modulator,NR2E3 agonist cf,PPARg-NCOR2 ctr
Cc1nc2ccc(Br)cc2c(-c2ccccc2)c1C(=O)O,.,0.9,.,-4.8,46.5*,.,58.6*,54.0*
Cc1cc2c(o1)c1cnn(CC(=O)NCc3cccs3)c(=O)c1n2C,.,.,.,.,.,-44.7,.,.
COc1ccccc1NC(=O)N1CCC(NC(=O)C2CCCCC2)CC1,.,-8.2,0.2,-10.1,32.1*,2.0,-12.2,-4.3
O=C(C1=C(O)C(=O)N(CCCn2ccnc2)C1c1ccccc1)c1ccco1 (stereo unspecified),.,-8.1,.,-23.2,31.6*,.,5.7,-1.4
CCc1cc2cc(C(=O)Nc3ccc(C)cc3)sc2s1,-16.5,0.7,14.2,10.7,33.3*,23.9,20.4*,22.9*
O=C(Nc1ccc(F)cc1)N(Cc1cc2cc3c(cc2[nH]c1=O)OCCO3)C1CCCCC1,.,.,9.2,.,.,-38.8,.,.
O=C(CCCN1C(=O)/C(=C/c2cccc(Br)c2)SC1=S)Nc1nccs1,.,.,13.6,.,.,-111.9,.,.
CCCCN1C(=O)NC2NC(=O)NC21 (stereo unspecified),-19.7,-26.8,9.3,99.9,36.6*,13.0,14.6,-9.5
COc1ccc(CN(Cc2ccncc2)Cc2cc3ccc(C)cc3nc2OC)cc1,.,.,5.7,.,.,-52.0,.,.
O=C(C1=C(O)C(=O)N(CCCn2ccnc2)C1c1cccc(Br)c1)c1ccco1 (stereo unspecified),.,3.2,.,-13.4,34.3*,.,-0.2,-0.5
COc1ccc(/C(O)=C2/C(=O)C(=O)N(Cc3cccnc3)C2c2ccc(OC)c(OC)c2)c(C)c1 (stereo unspecified),.,.,11.9,.,.,27.1,.,.
COC(=O)c1ccccc1S(=O)(=O)N1CCC2(CC1)Nc1ccccc1-n1cccc12,.,.,3.4,.,.,-22.6,.,.
COc1cccc2c1NC(C(=O)O)C1CC=CC21 (stereo unspecified),-14.7,-0.1,8.7,-5.4,22.5*,15.3,5.4,13.9
O=S(=O)(Nc1nc2cc3c(cc2nc1Cl)OCCO3)c1ccccc1,-19.7,-16.7,16.7,0.9,29.9*,39.8,11.3,13.5
CC(C)N(Cc1nc(-c2ccccc2)no1)S(=O)(=O)c1ccccc1,-10.8,-20.5,9.5,-24.7,4.0,14.9,.,.
